Source: PubChem BioAssay
FLuc inh counter – counter-screen for luciferase assay inhibitors: firefly luciferase inhibition; ATPLite firefly luciferase biochemical luminescence, 10 min; actives 1.5% (n = 200,000); AID 1006; inhibition, % at 10 µM;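 active = inhibition above about 50% when tested at 10 µM, limit read from the data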
FLuc act counter – firefly luciferase counter-screen for stimulation assays; activation factor at 10 µM; ATPlite luciferase biochemical, luminescence, 10 min; 0 = ATP-free wells, 1 = DMSO control; 200,000 tested, under 10 active;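 active = luciferase activation factor, scaled between plate controls, of at least 2 with compound at 10 µM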
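Material: luciferase plus luciferin reagent, cell-free. Medium: PBS buffer for ATP. Also added: ATP substrate, dispensed from a 10.24 µM working solution in PBS. Doses: test compounds dosed from 2 mM stocks in 100% DMSO. Incubation: 10 min post-reagent at room temperature. Technique: light output (luminescence). Read-out basis: luminescence gain marking luciferase activators.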
Wee1 stabilizer – human Wee1 degradation inhibition, primary screen | actives 1.2% (n = 220,000) | reporter increase, % at 5 µM | AID 1321 | HeLa Luc-Wee1K328M stability, luciferase luminescence; 100% = proteasome inhibitor MG132 effect;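 active = activation above the mean of all tested compounds plus 3 SD, set per screening run, cut at about 8.8% in these data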;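 note: cells exposed to compound for 20 h before luminescence read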
PKD1 kinase inh – blocks activity of human protein kinase D1; PKD1 kinase fluorescence polarization assay; inhibition, % (no concentration beside the values); actives 0.056% (n = 200,000); AID 797; in the data active = inhibition above about 50%
C8 TRAIL sens – sensitizes caspase-8 expressing cells to TRAIL; NB7+C8 cells + TRAIL, ATPlite viability luminescence; inhibition (viability loss, TRAIL sensitization), % at 10 µM; actives 1% (n = 360,000); AID 624354;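 active = compounds causing at least 50% loss of cell viability in the single-dose screen, relative to plate controls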
PPC-1+TRAIL kill – PPC-1 cancer cell killing with TRAIL present; PPC-1 cells + TRAIL, ATPLite viability luminescence; cell killing (% activity), % at 4 µM or 5 µM; actives 0.41% (n = 220,000);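 active = cell killing above 50% in the first pass at 4 µM, then a duplicate retest at 5 µM averaging 50% or more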
Numbers stand for hits; 0 = inactive; - = not tested or not shown. The list is not random: actives were taken first. Their share in the collection is about 2.2%.

SMILES	FLuc inh counter	FLuc act counter	Wee1 stabilizer	PKD1 kinase inh	C8 TRAIL sens	PPC-1+TRAIL kill
O=C(O/N=C1\CCCc2ccccc21)C1CC1	0	0	0	0	0	0
CN1C(=O)[C@@H]2C[C@@]3([C@@]45C[C@H]6C(=O)N(C)[C@@H](Cc7ccccc7)C(=O)N6[C@@H]4Nc4ccccc45)c4ccccc4N[C@H]3N2C(=O)[C@@H]1Cc1ccccc1	-	-	-	-	0	-
Cc1cc2nc(-c3ccc[nH]c3=O)[nH]c2cc1C	-	-	-	-	90	-
Cc1cccc(NC(=O)c2ccc3c(c2)OCCO3)n1	-	-	-	-	0	-
Cc1nnc(SCC(=O)Nc2ccc(-c3nc4ccccc4s3)cc2)s1	79.8	0	0	0	66.7	0
CCCCNc1cc(Cl)nc(N)n1	-	-	0	-	0	0
COCCNC(=O)/C(C#N)=C/c1cc(C)n(C2CCCCC2)c1C	72	0	0	0	0	0
COc1ccc(NC(=O)CCc2nc3ccccc3[nH]2)cc1	0	0	0	0	0	0
CCC(=O)Nc1ccc(C2C(=O)c3ccccc3C2=O)cc1	-	-	-	-	73	-
O=C(CN1CCN(CC(=O)c2ccccc2)CC1)c1ccccc1	-	-	-	-	0	-
O=C(CCCN1C(=O)/C(=C/c2cccs2)SC1=S)NNC(=O)c1ccncc1	0	0	0	0	0	0
Cc1ccccc1OCC(=O)Nc1cccc(C(=O)O)c1	59.3	0	0	0	0	0
COc1ccc(/C=C2\CCCC3C2=NN(C(=O)COC(=O)CNC(=O)c2ccccc2)C3c2ccc(OC)cc2)cc1 (stereo not given)	0	0	0	0	58.9	0
COc1cc(SC)ccc1C(=O)NNC(=O)c1cc(C)oc1C	-	-	-	-	69.1	-
Cc1cc(NC(=O)c2ccccc2F)cc(C)c1OCC(=O)N1CCOCC1	-	-	-	-	0	-
O=C(Nc1cccc(O)c1)C(=O)Nc1ccccn1	84	0	0	0	71	0
O=C(NCc1ccccn1)C(=O)NCC1OCCCN1S(=O)(=O)c1cc(F)ccc1F (stereo not given)	-	-	-	-	0	-
C(=Cc1c[nH]c2ccccc12)c1nccc2ccccc12	-	-	-	-	73	-
O=C1OC(c2ccccc2)=C/C1=C\N1CCOCC1	0	0	27	0	0	0
Cc1nn(Cc2c(F)c(F)c(F)c(F)c2F)c(C)c1NC(=O)c1ccc(COc2cc(Cl)ccc2Cl)cc1	0	0	0	0	0	0
COC(=O)Cc1ccc(NC(=S)N2CCN(C)CC2)cc1	56	0	0	0	0	0
COc1cccc(-c2nc3ccccc3c(=O)o2)c1	52	0	0	0	0	0
CC(C)Cc1nnc(NC(=O)CCC(=O)N2CCN(c3ccc(Cl)cc3)CC2)s1	-	-	-	-	0	-
Clc1ccc(Cn2ncc3c(N4CCCCC4)ncnc32)cc1	0	0	0	0	0	0
CC(C)(C)c1ccc(C(=O)Nc2nnc(SCC(=O)NCC3CCCO3)s2)cc1 (stereo not given)	-	-	-	-	93.7	-
SMILES	FLuc inh counter	FLuc act counter	Wee1 stabilizer	PKD1 kinase inh	C8 TRAIL sens	PPC-1+TRAIL kill
C/C=C/C(=O)OCC(=O)Nc1ccc(C)c(S(=O)(=O)N(C)C)c1	0	0	0	0	0	0
CCc1ccc(-c2cc(-c3n[nH]c(=S)n3CC)c3ccccc3n2)cc1	64	0	0	0	-	0
Cc1cc(C(=O)COC(=O)c2ccncc2)c(C)n1Cc1ccco1	79	0	0	0	0	0
COc1ccc(-c2csc3ncn(CC(=O)N4CCOCC4)c(=O)c23)cc1	0	0	0	0	0	0
CN(C(=O)Nc1cnccc1C(F)(F)F)C1CCCCC1	-	-	0	-	0	0
COc1ccc(-c2cn3ccc4ccccc4c3n2)cc1	68	0	0	0	0	0
Clc1ccccc1-c1nc2ccccc2[nH]1	-	-	0	-	0	0
COC(=O)CSc1ccc(S(=O)(=O)N2CCOCC2)cc1[N+](=O)[O-]	0	0	9.3	0	0	0
Cc1ccccc1/C=C/c1nc2ccccc2c(=O)[nH]1	-	-	0	-	54	0
Cc1cc(C(=O)COC(=O)c2cc(Cl)ccc2N)c(C)n1Cc1ccco1	0	0	0	0	0	0
CCCc1ccc(C(=O)/C=C/N(C)C)cc1	74	0	0	0	0	0
CC(NC(=O)COC(=O)c1ccc([N+](=O)[O-])s1)c1ccccc1 (stereo not given)	0	0	8.9	0	0	0
O=C(CN1C(=O)C2C3CCC(C3)C2C1=O)N1CCN(Cc2ccccc2)CC1 (stereo not given)	0	0	0	0	0	-
CC(C)(C)[C@]1(O)CCN2C[C@H]3c4ccccc4CCc4cccc(c43)[C@@H]2C1	0	0	0	0	0	0
O=C(NCCC1=CCCCC1)C(=O)NCc1ccncc1	0	0	0	0	0	0
